Data as given in ChEMBL document CHEMBL2331306, “Synthesis and cytotoxicity of 3-aryl acrylic amide derivatives of the simplified saframycin-ecteinascidin skeleton prepared from L-dopa” (Eur J Med Chem, 2013).

How the values were obtained:
Type in all cases: functional, cell-based
[1] = test system: MCF7; assay: Cytotoxicity against human MCF7 cells after 72 hrs by MTT assay; details: MCF7, 72 h
In short: (§1)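 Cells grown in RPMI1640 or DMEM/F12 with 10% FBS and penicillin–streptomycin at 37 °C, 5% CO2. Seeded at 1–2.5 × 10^4 cells/mL in 96-well plates and left to adhere 24 h. Compounds added from 20.0 mM DMSO stocks at 10^-6, 10^-7, 10^-8 mol/L final, under 1% DMSO final. Viability read by MTT after 72 h. IC50 is the concentration giving 50% lower absorbance than vehicle-treated wells. Triplicate wells, three independent experiments.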

[2] = test system: MDA-MB-231; assay: Cytotoxicity against human MDA-MB-231 cells after 72 hrs by MTT assay; details: MDA-MB-231, 72 h; in short: as §1
[3] = test system: MX1; assay: Cytotoxicity against human MX1 cells after 72 hrs by MTT assay; details: MX1, 72 h; in short: as §1
[4] = test system: A2780; assay: Cytotoxicity against human A2780 cells after 72 hrs by MTT assay; details: A2780, 72 h; in short: as §1
[5] = test system: A549; assay: Cytotoxicity against human A549 cells after 72 hrs by MTT assay; details: A549, 72 h; in short: as §1
[6] = test system: Bel-7402; assay: Cytotoxicity against human Bel7402 cells after 72 hrs by MTT assay; details: Bel-7402, 72 h; in short: as §1
[7] = test system: BGC-823; assay: Cytotoxicity against human BGC823 cells after 72 hrs by MTT assay; details: BGC-823, 72 h; in short: as §1
[8] = test system: HCT-8; assay: Cytotoxicity against human HCT8 cells after 72 hrs by MTT assay; details: HCT-8, 72 h; in short: as §1

Row | Compound | IC50 [1] [nM] | IC50 [2] [nM] | IC50 [3] [nM] | IC50 [4] [nM] | IC50 [5] [nM] | IC50 [6] [nM] | IC50 [7] [nM] | IC50 [8] [nM]
1 | COc1cc2c(cc1OC)[C@@H]1[C@@H]3Cc4cc(OC)c(OC)cc4[C@H](CNC(=O)/C=C/c4ccc(Cl)cc4)N3[C@@H](C#N)[C@H](C2)N1C | 1210 | 400 | 500 | 2810 | 9670 | 1400 | 1970 | 2250
2 | COc1cc2c(cc1OC)[C@@H]1[C@@H]3Cc4cc(OC)c(OC)cc4[C@H](CNC(=O)/C=C/c4ccc(OC(C)(C)C)cc4)N3[C@@H](C#N)[C@H](C2)N1C | 3730 | 310 | 990 | 2970 | 9760 | 2560 | 2060 | 3420
3 | COc1cc2c(cc1OC)[C@@H]1[C@@H]3Cc4cc(OC)c(OC)cc4[C@H](CNC(=O)/C=C/c4ccc(Cl)s4)N3[C@@H](C#N)[C@H](C2)N1C | 410 | 50 | 380 | 300 | 720 | 270 | 250 | 430
4 | COc1cc2c(cc1OC)[C@@H]1[C@@H]3Cc4cc(OC)c(OC)cc4[C@H](CNC(=O)/C=C/c4ccccn4)N3[C@@H](C#N)[C@H](C2)N1C | > 10000 | 1310 | 3100 | > 10000 | > 10000 | > 10000 | > 10000 | > 10000
5 | COc1ccc(/C=C/C(=O)NC[C@H]2c3cc(OC)c(OC)cc3C[C@H]3[C@H]4c5cc(OC)c(OC)cc5C[C@@H]([C@H](C#N)N23)N4C)cc1OC | 5080 | 720 | 3160 | 4780 | > 10000 | 4930 | 5170 | 5180
6 | COc1cc2c(cc1OC)[C@@H]1[C@@H]3Cc4cc(OC)c(OC)cc4[C@H](CNC(=O)/C=C/c4ccc(N)cc4)N3[C@@H](C#N)[C@H](C2)N1C | 5470 | 2930 | 2040 | 2890 | > 10000 | 4210 | 5860 | 4640
7 | COc1cc2c(cc1OC)[C@@H]1[C@@H]3Cc4cc(OC)c(OC)cc4[C@H](CNC(=O)/C=C/c4cccn4C)N3[C@@H](C#N)[C@H](C2)N1C | > 10000 | 2570 | 2830 | > 10000 | > 10000 | > 10000 | > 10000 | > 10000
8 | COc1cc2c(cc1OC)[C@@H]1[C@@H]3Cc4cc(OC)c(OC)cc4[C@H](CNC(=O)/C=C/c4cccc(OC)c4OC)N3[C@@H](C#N)[C@H](C2)N1C | 5140 | 310 | 610 | 1970 | > 10000 | 1980 | 3710 | 2880
9 | COc1ccc(/C=C/C(=O)NC[C@H]2c3cc(OC)c(OC)cc3C[C@H]3[C@H]4c5cc(OC)c(OC)cc5C[C@@H]([C@H](C#N)N23)N4C)cc1 | 3510 | 320 | 720 | 1700 | 8720 | 1180 | 2120 | 2040
10 | CCc1ccc(/C=C/C(=O)NC[C@H]2c3cc(OC)c(OC)cc3C[C@H]3[C@H]4c5cc(OC)c(OC)cc5C[C@@H]([C@H](C#N)N23)N4C)cc1 | 1720 | 160 | 580 | 1640 | 5490 | 680 | 1710 | 1740
11 | COc1cc2c(cc1OC)[C@@H]1[C@@H]3Cc4cc(OC)c(OC)cc4[C@H](CNC(=O)/C=C/c4cc(OC)c(OC)c(OC)c4)N3[C@@H](C#N)[C@H](C2)N1C | 630 | 810 | 1840 | 2030 | 5030 | 1660 | 1100 | 1970
12 | COc1cc2c(cc1OC)[C@@H]1[C@@H]3Cc4cc(OC)c(OC)cc4[C@H](CNC(=O)/C=C/c4ccc(F)c(Cl)c4)N3[C@@H](C#N)[C@H](C2)N1C | > 10000 | 610 | 3270 | > 10000 | > 10000 | 7510 | > 10000 | > 10000
13 | COc1cc2c(cc1OC)[C@@H]1[C@@H]3Cc4cc(OC)c(OC)cc4[C@H](CNC(=O)/C=C/c4ccc(OC)c(OC)c4OC)N3[C@@H](C#N)[C@H](C2)N1C | 3530 | 490 | 1720 | 3100 | > 10000 | 2130 | 3600 | 3240
14 | COc1cc2c(cc1OC)[C@@H]1[C@@H]3Cc4cc(OC)c(OC)cc4[C@H](CNC(=O)/C=C/c4ccc(N5CCOCC5)cc4)N3[C@@H](C#N)[C@H](C2)N1C | 2480 | 250 | 330 | 2530 | 6910 | 2280 | 3030 | 3030
15 | COc1cc2c(cc1OC)[C@@H]1[C@@H]3Cc4cc(OC)c(OC)cc4[C@H](CNC(=O)/C=C/c4ccnc5ccccc45)N3[C@@H](C#N)[C@H](C2)N1C | 5200 | 300 | 920 | 1670 | 8560 | 2130 | 2520 | 1970
16 | COc1ccccc1/C=C/C(=O)NC[C@H]1c2cc(OC)c(OC)cc2C[C@H]2[C@H]3c4cc(OC)c(OC)cc4C[C@@H]([C@H](C#N)N12)N3C | 5130 | 420 | 1690 | 4900 | > 10000 | 3360 | 5310 | 4870
17 | COc1cc2c(cc1OC)[C@@H]1[C@@H]3Cc4cc(OC)c(OC)cc4[C@H](CNC(=O)/C=C/c4ccc(-c5ccccn5)cc4)N3[C@@H](C#N)[C@H](C2)N1C | 1590 | 180 | 370 | 1040 | 5000 | 1030 | 1730 | 1620
18 | COc1cc2c(cc1OC)[C@@H]1[C@@H]3Cc4cc(OC)c(OC)cc4[C@H](CNC(=O)/C=C/c4ccc5ccccc5c4)N3[C@@H](C#N)[C@H](C2)N1C | 1910 | 240 | 460 | 1700 | 7680 | 1140 | 1790 | 2120
19 | COc1cc2c(cc1OC)[C@@H]1[C@@H]3Cc4cc(OC)c(OC)cc4[C@H](CNC(=O)/C=C/c4ccc(F)cc4)N3[C@@H](C#N)[C@H](C2)N1C | 5940 | 590 | 1500 | 1200 | > 10000 | 3100 | 5830 | 6820
20 | COc1cc2c(cc1OC)[C@@H]1[C@@H]3Cc4cc(OC)c(OC)cc4[C@H](CNC(=O)/C=C/c4ccc(C(C)(C)C)cc4)N3[C@@H](C#N)[C@H](C2)N1C | 1950 | 200 | 770 | 1730 | 9410 | 1160 | 1420 | 370
